Assay outcomes as filed in PubChem BioAssay.
Myeloid diff MLP – induction of myeloid progenitor differentiation, primary screen, cell-based, flow cytometry, MLPCN library; hit rate 1% among 360,000; ER-HoxA9 myeloid progenitors, lysozyme-GFP differentiation; calls only at 10 µM;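 active means normalized GFP-positive differentiation at or above the plate's own cutoff, the solvent-only control mean plus 3 SD; inconclusive means no clear call, values can overlap the other calls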;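 further: cells exposed to compound for four days before flow analysis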
FXN GAA850 act – FXN promoter activators, primary screen, cell-based, luciferase luminescence, HEK293 lucGAA850; HEK293 lucGAA850 FXN promoter luciferase reporter, 24 h; percent of 10 µM SAHA response; activation, % at 6 µM; AID 540364, 2011; hit rate 0.56% among 360,000;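 active means activation above the average of all compounds screened plus 3 SD, cutoff fixed separately per campaign, cut at about 7.5% in these data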
T cell modulator – modulators of CD8 T cell-vesicle binding, primary screen, mouse 2C CD8+ T cells, flow cytometry; 2C CD8+ T cell-vesicle binding; hits give low values; response (vesicle binding), % at 7 µM; hit rate 0.068% among 330,000;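 active means response, share of CD8 T cells binding vesicles, and their 90th percentile fluorescence all below set limits, cut at about 80% in these data, passing the limit was not always enough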;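 further: values below 100% mean blocked vesicle binding to the CD8+ T cells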
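Incubation: binding step 1.5 h, 37 °C, antibody labelling 20 min, ice; system: murine 2C transgenic CD8+ T lymphocytes; technique: cytometric PE anti-B7-1 and Alexa647 anti-CD8 signals after 1% paraformaldehyde fixation; also added: QL9-charged Drosophila Ld/ICAM-1/B7-1 vesicles; control set: naked versus QL9-loaded vesicles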
NR2E3 ag-1 – NR2E3 agonists in two-hybrid cells, primary screen, cell-based, luminescence, CHO-S, Gal4-NCOR/VP16-NR2E3 | hit rate 0.35% among 360,000 | luciferase | inhibition of corepressor binding, % at 3.98 µM | Photoreceptor-specific nuclear receptor (Homo sapiens), Q9Y5X4;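 active means inhibition above the mean of all tested compounds plus 3 SD, cut at about 70% in these data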;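 further: higher means lower luciferase signal from less NR2E3 corepressor binding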
Target sequence (Q9Y5X4 whole entry, looked up, the tested form may be a part): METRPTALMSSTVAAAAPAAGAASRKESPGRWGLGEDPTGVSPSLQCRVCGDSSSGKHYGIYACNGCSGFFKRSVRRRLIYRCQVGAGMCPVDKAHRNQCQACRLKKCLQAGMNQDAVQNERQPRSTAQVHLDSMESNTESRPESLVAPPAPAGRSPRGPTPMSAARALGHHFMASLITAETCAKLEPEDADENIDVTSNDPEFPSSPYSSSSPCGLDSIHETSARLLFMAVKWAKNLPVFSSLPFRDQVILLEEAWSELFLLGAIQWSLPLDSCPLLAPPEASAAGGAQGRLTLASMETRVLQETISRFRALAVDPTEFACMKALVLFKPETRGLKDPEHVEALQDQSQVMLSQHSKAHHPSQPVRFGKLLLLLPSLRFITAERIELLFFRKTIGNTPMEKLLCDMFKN
NR2E3 ag-2 – inhibitors of NR2E3-RetCOR corepressor binding, primary screen, NR2E3 agonist project, biochemical, TR-FRET, GST-NR2E3, biotin-RetCOR | inhibition of corepressor binding, % at 4.78 µM | hit rate 0.12% among 320,000 | AID 2300, 2010 | 1536-well;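 active means percent inhibition above the cutoff of mean plus 3 SD of all tested compounds, set per screening campaign, cut at about 20% in these data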
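Test system: GST-NR2E3 and biotin-RetCOR proteins | Quantity: 1.35 nM GST-tagged NR2E3 final | Medium: Tris pH 7.5 | Also added: 7 nM biotin-RetCOR | Dosing: Compound at 4.8 µM, single dose | Timing: 5 h at 4 °C | Detection: Time-resolved FRET | Read-out basis: Percent inhibition | Benchmarks: Biotin wells as high control, 0.6% DMSO wells as low control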
A number is an active result; i = inactive; ? = inconclusive; nt = not tested or not shown; + = active, no number. Compounds with a hit are over-represented: about 2% of the library has one in this group of screens.

SMILES	Myeloid diff MLP	FXN GAA850 act	T cell modulator	NR2E3 ag-1	NR2E3 ag-2
COc1ccc(C(=O)N=c2sc3c(C)ccc(OC)c3n2C)cc1	+	i	i	i	i
COc1ccc(-n2nc(C(=O)NCC(=O)NC(C)C)c3ccccc3c2=O)cc1	+	i	i	i	i
CCN(CC)c1ccc(-c2sc(Nc3ccccc3)n[n+]2-c2ccc(F)cc2)cc1	+	i	i	i	i
N#CCCSCc1ccc(C(=O)O)o1	i	i	i	i	i
NC(=O)Cn1cc(/C=N/NC(=O)c2ccc(Cn3cc(Cl)cn3)o2)c(-c2ccccc2)n1	i	i	i	i	nt
O=C(NC(c1ccc(Cl)cc1)c1ccsc1)C1CCN(Cc2ccc(Oc3ccccc3)cc2)CC1 (stereo not given)	i	i	nt	i	nt
COc1ccc(-c2cnnn2-c2ccc(NC(=O)/C=C/c3ccc(OC)c(OC)c3)cc2)cc1	i	i	i	i	i
Cn1c(=O)oc2cc(S(=O)(=O)NCC3CCCO3)ccc21 (stereo not given)	+	i	i	i	i
CCn1cc(C(=O)NC(C)C23CC4CC(CC(C4)C2)C3)cn1 (stereo not given)	+	i	i	i	i
Cc1ccccc1N1CCN(C2CCCN(C(=O)CCN3CCCCO3)C2)CC1 (stereo not given)	i	i	i	i	i
COc1ccc(C(=O)CSC(=S)N2CCCCC2)cc1	i	nt	nt	i	nt
CCOc1ccc(S(=O)(=O)N2CCC(C(=O)Nc3ccc(C)c(S(=O)(=O)N4CCOCC4)c3)CC2)cc1	+	i	nt	i	nt
COc1ccc(CNC(=O)Cn2cc(C)c(=O)[nH]c2=O)cc1	i	i	nt	i	nt
Cc1ccc(C)c(CSc2nnc(-c3cccs3)n2Cc2ccco2)c1	+	i	i	i	i
Cc1ccc(-c2nc3c(c(=O)c4ccccc4n3C)c(=O)n2Cc2ccco2)cc1	i	i	i	i	i
Cc1ccc(S(=O)(=O)N2CCC(C(=O)Nc3ccc(S(=O)(=O)N4CCOCC4)cc3)CC2)cc1	i	i	nt	i	nt
C=CC[n+]1ccn(-c2nc3ccccc3nc2[N-]S(=O)(=O)c2cccs2)c1	+	i	i	i	i
O=C(Nc1ccc(-c2nc3ccccc3[nH]2)cc1)c1ccco1	i	8.6	i	i	i
CC(C)(C)c1ccc(Oc2ccc(N)cn2)cc1	+	i	i	i	i
O=C(N1CCN(c2ccccc2)CC1)C1(S(=O)(=O)c2ccc(Cl)cc2)CC1	+	i	i	i	i
Oc1ccccc1CC=NC1CCCCC1	+	i	nt	i	nt
COCC(C)NC(=O)c1nn(Cc2ccccc2)c(=O)c2ccccc12 (stereo not given)	i	i	i	i	i
Cc1ccc(C(=O)N2CCN(c3ccc(NC(=O)COc4ccccc4C)cc3)CC2)cc1	i	i	i	i	i
NNC(=O)c1ccc(Oc2cc(Cl)cc(Cl)c2)o1	+	i	i	i	i
Cc1cc2nc(-c3cccc(Br)c3)c(Cc3ccccc3)n2c(C)c1Br	i	nt	nt	i	nt
SMILES	Myeloid diff MLP	FXN GAA850 act	T cell modulator	NR2E3 ag-1	NR2E3 ag-2
Cc1nn2c(N)c(C#N)cnc2c1-c1ccc(Cl)cc1	i	i	i	i	i
COCCNC(=O)CN1C(=O)CC(C)(C)S(=O)(=O)c2ccccc21	i	13	i	i	i
CCc1cccc(CC)c1NC(=O)c1cccc(NC(=O)c2ccccc2)c1	+	i	i	i	i
Cc1ccc(Oc2cc([N+](=O)[O-])cc3c2C(=O)Nc2ccccc2O3)cc1	+	i	i	i	i
O=C(O)C1CCN(S(=O)(=O)Cc2ccccc2)CC1	i	i	i	i	i
CCOC(=O)c1cc2c(=O)n3ccccc3nc2n(CCCOC)c1=NC(=O)C(C)(C)C	i	i	i	i	i
Cc1ccc(-n2nnnc2SCC(=O)c2c(N)n(C3CC3)c(=O)[nH]c2=O)cc1	+	i	i	i	i
CN(C)c1ccc(-c2sc(Nc3ccccc3)n[n+]2-c2ccc(F)cc2)cc1	i	i	i	i	i
O=C(Nc1ccc(N2CCCC2)cc1)c1ccc(Br)o1	+	i	i	i	i
COc1ccc(C(=O)Nc2ccc(N3CCCC3)cc2)cc1	+	i	i	i	i
